Measured values gathered from unrelated publications.
Protocols differ between the studies behind these lines.
Matrix: plasma
Route: intravenous

With `CN1CCC(c2ccccc2CC(C)(C)Nc2nc(N3CCOCC3)nc(-n3c(C(F)F)nc4ccccc43)n2)CC1` the Vd was 23.7 L/kg (rat; 5 mg/kg, single dose).
With `C=CC(=O)Nc1cc(Nc2nccc(Nc3cc(Cl)c(F)cc3C(C)(C)O)n2)c(OC)cc1N1CC[C@@H](N(C)C)C1` the Vd was 13.6 L/kg (Wistar rat; 3 mg/kg).
`CCc1cc(C(=O)NC)c2nccc(N3CCc4c(cc(Cn5ccnc5)cc4-c4cn(C)nc4C(F)(F)F)C3=O)c2c1` gave a Vd of 1 L/kg (male Sprague-Dawley rat; 3 mg/kg).
The Vd of `COc1cc(F)ccc1-c1ncnc(Nc2cccc(C[S@](C)(=N)=O)c2)n1` is reported as 1 L/kg (male Wistar rat).
For `C#Cc1cnc2nc(O)n(C(CC)CC)c2n1`, the Vd was 0.8 L/kg (Sprague-Dawley rat; 1 mg/kg).
With `CCOC(=O)[C@@]12C[C@@H]1[C@@H](n1ccc3c(NC)nc(C#Cc4ccc(Cl)s4)nc31)[C@H](O)[C@@H]2O` the Vd was 33.8 L/kg (male Sprague-Dawley rat; 0.5 mg/kg).
`Oc1c(-n2ccnn2)cnn1-c1cc(N2CCOCC2)ncn1` has a Vd of 0.62 L/kg (male rat; 5 mg/kg).
For `Oc1c(Br)cc(Cl)c2cccnc12`, the Vd was 21.3 L/kg (Sprague-Dawley rat; 2 mg/kg).
The Vd of `COc1ccc2c(Cc3ccccc3F)c3[n+](cc2c1OC)CCc1cc2c(cc1-3)OCO2.[Br-]` is reported as 71.8 L/kg (rat; 5 mg/kg).
With `CCCC[C@@H]1NC(=O)[C@H](Cc2ccc(O)cc2)NC(=O)[C@@H]2CCCN2C(=O)[C@H](CC(=O)O)NC(=O)[C@H](C)NC(=O)[C@H](Cc2ccccc2)NC(=O)[C@@H]2CSCCC(=O)N3CN(CN(C3)C(=O)CCSC[C@@H](C(=O)N[C@@H](C)C(N)=O)NC1=O)C(=O)CCSC[C@H](NC(C)=O)C(=O)N[C@@H](CC(C)(C)C)C(=O)N1CCC[C@H]1C(=O)N[C@@H](CCC(=O)O)C(=O)N[C@H](CCCCNC(=O)CCc1cn(CCOCCOCCOCCOCCOCCC(=O)N[C@H]3CSCCC(=O)N4CN5CN(C4)C(=O)CCSC[C@H](NC(=O)[C@@H](CC(=O)O)NC(=O)[C@H](Cc4cccc6ccccc46)NC(=O)[C@@H]4CCCN4C3=O)C(=O)N[C@@H](CCSC)C(=O)N[C@@H](CCCCNC(=N)N)C(=O)N[C@@H](CC(=O)O)C(=O)N[C@@H](Cc3c[nH]c4ccccc34)C(=O)N[C@@H](CO)C(=O)N[C@@H]([C@@H](C)O)C(=O)N3CCC[C@H]3C(=O)N3C[C@H](O)C[C@H]3C(=O)N[C@@H](Cc3c[nH]c4ccccc34)C(=O)N[C@H](C(N)=O)CSCCC5=O)nn1)C(=O)N1CCC[C@H]1C(=O)N[C@@H](Cc1ccc(O)cc1)C(=O)N2` the Vd was 1 L/kg (rat; 2 mg/kg).
The Vd of `O=C(c1cc(Cc2n[nH]c(=O)c3ccccc23)ccc1F)N1CCN(C(=O)C2CC2)CC1` is reported as 0.201 L (female Sprague-Dawley rat).
`CCCC[C@@H]1NC(=O)[C@H](Cc2ccc(O)cc2)NC(=O)[C@@H]2CCCN2C(=O)[C@H](CC(=O)O)NC(=O)[C@H](C)NC(=O)[C@H](Cc2ccccc2)NC(=O)[C@@H]2CSCCC(=O)N3CN(CN(C3)C(=O)CCSC[C@@H](C(=O)N[C@@H](CNC(=O)CCOCCOCCOCCOCCOCCOCCOCCOCCOCCOCCOCCOCCn3cc(CCC(=O)NCCC(=O)N(C)CC(=O)N(C)CC(=O)N(C)CC(=O)N(C)CC(=O)N(C)CC(=O)N(C)CC(=O)N(C)CC(=O)N(C)CC(=O)N(C)CC(=O)N(C)CC(=O)N[C@H]4CSCCC(=O)N5CN6CN(C5)C(=O)CCSC[C@H](NC(=O)[C@@H](CC(=O)O)NC(=O)[C@H](Cc5cccc7ccccc57)NC(=O)[C@@H]5CCCN5C4=O)C(=O)N[C@@H](CCSC)C(=O)N[C@@H](CCCCNC(=N)N)C(=O)N[C@@H](CC(=O)O)C(=O)N[C@@H](Cc4c[nH]c5ccccc45)C(=O)N[C@@H](CO)C(=O)N[C@@H]([C@@H](C)O)C(=O)N4CCC[C@H]4C(=O)N4C[C@H](O)C[C@H]4C(=O)N[C@@H](Cc4c[nH]c5ccccc45)C(=O)N[C@H](C(N)=O)CSCCC6=O)nn3)C(N)=O)NC1=O)C(=O)CCSC[C@H](NC(C)=O)C(=O)N[C@@H](CC(C)(C)C)C(=O)N1CCC[C@H]1C(=O)N[C@@H](CCC(=O)O)C(=O)N[C@H](C)C(=O)N1CCC[C@H]1C(=O)N[C@@H](Cc1ccc(O)cc1)C(=O)N2` gave a Vd of 0.46 L/kg (rat; 2 mg/kg).
`Cc1noc(-c2cc3cc(-c4nc(C(=O)NCc5ccncc5)[nH]c4C)ccc3[nH]2)n1` has a Vd of 1.5 L/kg (Sprague-Dawley rat; 1 mg/kg).
